Shown are actives, neighbours in structure and some others; about 2.2% of the full set was active somewhere.
EBI2 antag – blocks human EBI2 receptor beta-arrestin signaling; P32249; EBI2 beta-arrestin recruitment, luminescence, 7a,25-OHC stimulated; inhibition, % at 5 µM; actives 0.81% (n = 360,000); AID 651636; in the data active = inhibition above about 38%;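 note: enzyme fragment complementation signal reports receptor beta-arrestin coupling in cells; 0% = agonist plus DMSO wells and 100% = wells without agonist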
APJ ag – APJ receptor agonism; P35414; CHO-K1 APJ PathHunter beta-arrestin, luminescence; 0% DMSO wells, 100% apelin; activation, % at 20 µM; actives 0.11% (n = 330,000); AID 2520;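 active = activation more than six SD over the plate average, tested at 20 µM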;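 note: 0% = DMSO alone and 100% = apelin-13 at 10 nM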
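system = engineered CHO-K1 APJ arrestin reporter cells | input = 1000 cells per well | timing = overnight seeding, 90 min compound at 25 °C, 1 h detection | measured by = enzyme-fragment complementation luminescence | read-out = beta-arrestin recruitment to APJ as agonist activity, luminescent signal | control set = negative DMSO alone, positive Apelin-13 at 10 nM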
APJ antagonist – APJ receptor antagonism; P35414; CHO-K1 APJ beta-arrestin complementation, luminescence; inhibition, % at 20 µM; actives 0.32% (n = 330,000);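 active = inhibition above about 40% at 20 µM, limit read from the data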;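 note: cells challenged with 10 nM apelin-13 agonist together with compound; plate controls were apelin-13 plus DMSO wells for no effect and DMSO wells lacking apelin-13 for full effect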
CCR6 antagonist – CCR6 (human) receptor antagonism | actives 0.49% (n = 340,000) | CHO-K1 CCR6 PathHunter beta-arrestin, luminescence, CCL20-stimulated | P51684 | inhibition, % at 20 µM | AID 493098;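 active = compounds whose inhibition of the agonist-driven luminescence signal at 20 µM reaches about 50%, limit read from the data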;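 note: cells stimulated with CCL20 at 14 nM final; plate controls were DMSO with CCL20 for no effect and DMSO without agonist for full effect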
HTR2A ag – activates the mouse 5-HT2A serotonin receptor; activation, % at 7.6 µM; CHO-K1 mHTR2A beta-arrestin complementation, luminescence; percent of 30 µM serotonin response; actives 0.66% (n = 360,000); P35363;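 active = activation above a run cutoff, the mean activation of all tested compounds plus 3 SD, cut at about 14% in these data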;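 note: 0% = plate median of compound wells and 100% = 30 µM serotonin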
CXCR6 block – CXCR6 (human) receptor inhibition. O00574. CHO-K1 PathHunter CXCR6 beta-arrestin, luminescence. inhibition, % at 20 µM. actives 0.36% (n = 360,000); in the data active = inhibition above about 34%, passing the limit was not always enough;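 note: antagonist mode with CXCL16 agonist at 10 nM final; 0% = 10 nM CXCL16 with DMSO and 100% = unstimulated wells without agonist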
MOR ag counter – counter-screen for mouse HTR2A agonists: human mu opioid receptor agonists; actives 5.3% (n = 2,300); U2OS OPRM1 beta-arrestin PathHunter, luminescence; DMSO 0%, DAMGO 9.3 µM 100%; activation, % at 9.3 µM; shares compounds with HTR2A ag;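 active = mean activation above the mean of DMSO-only wells plus 3 SD, cut at about 0.5% in these data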
Target sequence (P35372 whole entry, looked up): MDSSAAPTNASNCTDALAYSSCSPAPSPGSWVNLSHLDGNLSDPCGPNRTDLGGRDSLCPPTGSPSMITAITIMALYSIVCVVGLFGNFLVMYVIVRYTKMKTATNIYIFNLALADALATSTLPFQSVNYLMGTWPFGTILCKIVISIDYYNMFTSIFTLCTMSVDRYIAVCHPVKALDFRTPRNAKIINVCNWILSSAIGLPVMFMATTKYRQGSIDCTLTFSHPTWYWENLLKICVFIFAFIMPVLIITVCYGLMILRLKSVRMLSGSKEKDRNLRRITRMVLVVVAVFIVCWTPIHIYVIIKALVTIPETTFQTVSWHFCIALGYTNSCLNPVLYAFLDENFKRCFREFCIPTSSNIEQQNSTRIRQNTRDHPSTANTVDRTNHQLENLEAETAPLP
HTR2A ag conf – mouse HTR2A agonism confirmed | actives 19% (n = 2,300) | shares compounds with HTR2A ag | AID 624381 | CHO-K1 PathHunter beta-arrestin recruitment, luminescence; DMSO 0%, 30 µM serotonin 100% | activation, % at 7.6 µM;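 active = mean activation across triplicates above the hit threshold derived in the original primary screen, cut at about 15% in these data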
The depositor's hits bear a star; . = no result given.

SMILES	EBI2 antag	APJ ag	APJ antagonist	CCR6 antagonist	HTR2A ag	CXCR6 block	MOR ag counter	HTR2A ag conf
C[C@H](CO)N1C[C@H](C)[C@@H](CN(C)C(=O)Nc2ccc(C(F)(F)F)cc2)Oc2c(NC(=O)Nc3ccccc3)cccc2C1=O	11.0	-1.6	-1.8	-3.9	3.0	1.3	.	.
CCOC(=O)C1(Cc2cccc(Cl)c2)CCCN(C(=O)c2cc(C)n(C)n2)C1 (stereo not given)	6.4	0.8	11.8	1.1	16.7*	0.5	-0.8	-2.2
Cc1ccc(S(=O)(=O)Nc2ccccc2OC(C(=O)OC(C)(C)C)C(=O)OC(C)(C)C)cc1	5.2	.	.	.	-8.0	.	.	.
CN(C)c1nc(N(C)C)n(Cc2c(Cl)cccc2Cl)n1	-8.4	-2.8	-3.4	2.8	24.9*	13.0	-0.7	-3.1
c1ccc(Nc2nc(N3CCNCC3)nc(N3CCOCC3)n2)cc1	-13.1	8.7	3.4	2.6	23.0*	-5.9	-0.4	12.3
O=C(NCc1cccs1)C1C(=O)Nc2ccccc2C(=O)N1C1CCCC1 (stereo not given)	1.5	.	.	.	3.4	.	.	.
Cc1cc(=O)[nH]c(SCC(=O)Nc2ccc(F)c([N+](=O)[O-])c2)n1	1.3	-2.4	16.8	6.3	28.4*	1.2	-0.3	-1.9
CC(C)(C)S(=O)N1Cc2cc(C(=O)N[C@@H]3CCN(Cc4ccccc4)C3)nc(-c3cccc(-c4cc5ccccc5o4)c3)c2[C@@H]1CCO (stereo not given in full)	33.6	.	.	.	-5.7	-1.0	.	.
COc1ccc(C(=O)C2CCN(C(=O)c3ccc(F)cc3)CC2)cc1	30.2	0.3	5.4	1.7	-1.7	-8.2	.	.
C[C@H](CO)N1C[C@H](C)[C@H](CN(C)Cc2ccc(-c3ccccc3)cc2)Oc2ccc(NS(=O)(=O)c3ccccc3)cc2CC1=O	1.0	-3.3	-15.4	-10.0	16.1*	-4.8	-0.1	28.2*
COc1cccc(OC)c1OCCOCCn1cnc2ccccc2c1=O	8.6	-3.0	-14.0	-14.8	17.8*	-4.1	-0.2	-2.9
O=C(Nc1ccc(Br)cc1C(=O)O)c1ccc2c(c1)C(=O)N(Cc1ccccc1)C2=O	-5.3	-0.6	-44.1	3.2	15.4*	-7.1	-0.3	-1.4
COc1ccccc1N1CCN(C(=O)c2cccc(NC3=NC4CS(=O)(=O)CC4S3)c2)CC1 (stereo not given)	-3.3	-1.3	15.0	10.5	23.5*	5.8	-0.6	-3.4
Cc1cc(C)c2cc(C#N)c(NCCNC(=O)c3ccccn3)nc2c1	-8.0	.	.	.	-0.9	.	.	.
O=C1[C@H](Oc2ccccc2)[C@@H](c2ccccc2)N1c1ccncc1	-12.3	.	.	29.9	18.3*	4.2	-0.3	-8.1
Cc1cc(NC(=O)CSc2c3c(nc4ccccc24)CCC3)no1	-1.1	-3.4	14.5	7.0	15.2*	10.5	-0.6	-5.1
CCOC(=O)Cn1nc(-c2ccc(Cl)cc2)cc1N	-2.9	-3.2	13.0	0.7	-0.4	-13.7	.	.
Oc1ccccc1-c1nnc(COc2ccc(Cl)cc2Cl)o1	0.6	-2.9	-0.1	13.8	1.8	19.6	.	.
COC(=O)c1cc2c(C)nn(C)c2s1	-9.8	0.6	15.9	11.0	23.2*	-1.7	-0.6	-4.5
Cc1cc(C=O)sc1[B-](F)(F)F	-6.3	.	.	0.1	14.5*	-6.6	-0.3	10.2
CCC1=C(OC(=O)N(CC)CC)N2C(=O)OC(=NCC3CC3)[C@]2(C)[C@H]2C1=CC[C@H]1C(=O)N(C)C(=O)[C@H]12	-10.5	-0.2	-13.6	-3.0	5.2	-4.4	.	.
CCC(=O)N1CCN(c2ccc(NC(=O)COc3ccccc3Cl)cc2)CC1	5.0	-0.9	13.6	8.3	-1.5	6.3	.	.
CCSc1nnc(NC(=O)c2cnccn2)s1	.	-1.1	4.7	2.8	.	.	.	.
C=C(C)c1cccc(C(C)(C)NC(=O)N2CCC(C)CC2)c1	3.7	-0.8	-12.1	9.4	18.9*	6.7	-0.5	10.3
CC(C)C(OC(=O)c1oc2ccccc2c1CSC1CCCCC1)C(=O)NC(N)=O (stereo not given)	.	-4.1	-6.8	.	.	.	.	.
SMILES	EBI2 antag	APJ ag	APJ antagonist	CCR6 antagonist	HTR2A ag	CXCR6 block	MOR ag counter	HTR2A ag conf
COc1ccc(NC(=O)c2ccc(NC(=O)c3nc4nc(C)cc(C)n4n3)cc2)cc1	9.1	-4.9	-39.8	6.9	15.3*	0.1	-0.6	-3.5
CCOc1ccc(CCNC(=O)C2=C(C)C(=O)OC23CCC(C)CC3)cc1 (stereo not given)	12.0	2.3	0.6	7.3	16.3*	1.3	-0.3	-2.5
NCCCC[C@@H](C(=O)NCCCCCCCCCCC(=O)N1CCNCC1)n1cc(CCO)nn1	-9.7	-4.7	14.2	1.4	-5.5	0.9	.	.
CC(C)CC(NS(=O)(=O)OCC(Cl)(Cl)Cl)c1ccccc1 (stereo not given)	-8.5	12.3	-6.4	18.6	19.5*	-12.0	0.9*	-1.3
CCCC(=O)Nc1c(-c2ccccc2)c(=O)c(C)nn1-c1ccc(Cl)cc1	-2.8	-2.5	9.0	5.5	15.3*	-2.7	-0.7	-3.2
CCCCn1c(N)c(N(CCOC)C(=O)c2ccc(-c3ccc(C(C)=O)cc3)o2)c(=O)[nH]c1=O	-3.7	-4.4	1.3	3.7	15.1*	10.3	-0.6	-0.4
CCc1cc(=O)oc2c(C)c(O)c(CN3CCCCC3)cc12	-24.3	-0.5	2.5	-0.8	22.2*	0.4	-0.5	-2.3
CCN(CC)S(=O)(=O)c1ccc(C(O)=C(C#N)c2nc3ccccc3n2C)cc1	-0.6	.	.	13.0	3.0	2.1	.	.
C=C(C)C1Cc2c(C)nn(-c3ccccc3)c2C1 (stereo not given)	-10.3	-3.1	12.8	25.1	0.5	-5.8	.	.
Cc1ccc(CNC(=O)C2(C)CCN2C(=O)Cc2ccc(-c3ccccc3)cc2)cc1 (stereo not given)	3.6	.	.	.	-1.9	1.9	.	.
CCOC(=O)C1=C[C@@H](C2CCCCC2)N(S(=O)(=O)c2ccc([N+](=O)[O-])cc2)[C@H]1c1ccccc1	-28.8	.	.	.	3.5	-13.1	.	.
COC(C(=O)NNS(=O)(=O)c1ccccc1[N+](=O)[O-])c1ccccc1 (stereo not given)	1.9	-3.2	14.9	-6.4	18.4*	-4.3	-0.4	-1.5
COc1cccc(N2CCN(C(=O)c3ccc(=O)oc3)CC2C)c1 (stereo not given)	-0.4	-4.9	-3.7	10.4	21.5*	5.9	-0.5	4.0
CCC(=O)Oc1ccc(NC(=O)c2ccc(S(=O)(=O)N3CCCC3)cc2)cc1	-5.0	.	.	.	-2.8	3.1	.	.

Source: PubChem (several laboratories)
